Series [1] concerns Cytomegalovirus. In words: Antiviral activity against Cytomegalovirus AD-169 infected in HEL cells assessed as reduction of virus-induced cytopathogenicity. The class given is functional, organism-based. The settings on record: Human betaherpesvirus 5, AD-169, HEL.
Series [2] concerns Cytomegalovirus. Nature of the series: Antiviral activity against Cytomegalovirus Davis infected in HEL cells assessed as reduction of virus-induced cytopathogenicity. In kind it is functional, organism-based. The settings on record: Human betaherpesvirus 5, Davis. On the technique in general: Protection from cytopathic effect is a common read-out in antiviral testing.
The nature of series [3]: Cytotoxicity against HEL cells assessed as alternation of cell morphology by microscopic analysis. The class given is cell-based. Conditions: human.
The test system of series [4] is Human alphaherpesvirus 3. In words: Antiviral activity against Varicella-zoster virus expressing thymidine kinase infected in HEL cells assessed as reduction of virus-induced plaque formation. Conditions: Human alphaherpesvirus 3, HEL. In kind it is functional, organism-based. A digest of the protocol: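 Plaque-reduction assay in HEL cells. TK+ VZV strains were Oka and YS; TK- strains were 07-1 and YS-R. Virus input was 100 PFU, with graded compound concentrations. Plaques were counted once formation was complete in untreated infected controls. […] Two independent experiments were run.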

Series [5] relates to Human alphaherpesvirus 3. Nature of the series: Antiviral activity against thymidine kinase-deficient Varicella-zoster virus infected in HEL cells assessed as reduction of virus-induced plaque formation. The settings on record: Human alphaherpesvirus 3, HEL. The class given is functional, organism-based. In a few lines:
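Plaque-reduction assay in HEL cells. TK+ VZV strains were Oka and YS; TK- strains were 07-1 and YS-R. Virus input was 100 PFU, with graded compound concentrations. Plaques were counted once formation was complete in untreated infected controls. Two independent experiments were run.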

A further series has as its system L1210. Nature of the series: Cytotoxicity against mouse L1210 cells assessed as inhibition of cell proliferation. The class given is functional, cell-based.
A further series deals with CCRF-CEM. In words: Cytotoxicity against human CEM cells assessed as inhibition of cell proliferation. The class given is functional, cell-based.
For another series, the system named is HeLa. Nature of the series: Cytotoxicity against human HeLa cells assessed as inhibition of cell proliferation. In kind it is functional, cell-based.
The test system of another series is MDCK. Nature of the series: Cytotoxicity against MDCK cells assessed cell viability by MTS assay. Conditions: dog. In kind it is cell-based, Canis lupus familiaris. In a few lines: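 Cells were exposed to a range of compound concentrations. Viability was measured by the colorimetric formazan-based MTS assay.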
For orientation: Tetrazolium dyes change colour on reduction, which living cells bring about.

The next series relates to Human adenovirus 2. In words: Antiviral activity against Human adenovirus 2 infected in HEL cells assessed as reduction of virus-induced cytopathogenicity. The class given is functional, organism-based. In a few lines:
(§1)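 Confluent monolayers were infected with 100 CCID50 of virus (1 CCID50 infects 50% of cultures) or 20 PFU. The cultures were then incubated with varying test compound concentrations. Cytopathicity was scored once it was complete in untreated infected controls.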

For series [6], the system named is Vesicular stomatitis virus. Nature of the series: Antiviral activity against Vesicular stomatitis virus infected in human HeLa cells assessed as reduction of virus-induced cytopathogenicity. The class given is functional, organism-based. In a few lines: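 Confluent Vero (Coxsackie B4) or HeLa (vesicular stomatitis virus) monolayers in 96-well plates were inoculated with 100 CCID50 virus or 20 PFU and incubated with varying compound concentrations. Cytopathicity was scored once complete in untreated infected controls. […] Two separate experiments were run.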

Series [7] concerns Respiratory syncytial virus. In words: Antiviral activity against Respiratory syncytial virus infected in human Hela cells assessed as reduction of virus-induced cytopathogenicity. In kind it is functional, organism-based. In a few lines:
as §1

In the next series the test system is Human respirovirus 3. Nature of the series: Antiviral activity against Parainfluenza virus 3 infected in African green monkey Vero cells assessed as reduction of virus-induced cytopathogenicity. In kind it is functional, organism-based. A digest of the protocol: as §1
In the next series the test system is Reovirus sp. Nature of the series: Antiviral activity against Reovirus infected in African green monkey Vero cells assessed as reduction of virus-induced cytopathogenicity. The class given is functional, organism-based. In a few lines: as §1
Another series deals with Sindbis virus. In words: Antiviral activity against Sindbis virus infected in African green monkey Vero cells assessed as reduction of virus-induced cytopathogenicity. The class given is functional, organism-based. In a few lines: as §1
Another series deals with Influenza A virus. Nature of the series: Antiviral activity against Influenza A virus (A/PR/8/34(H1N1)) infected in MDCK cells assessed as reduction of virus-induced cytopathogenicity. In kind it is functional, organism-based. The settings on record: A/Puerto Rico/8/1934(H1N1). A digest of the protocol:
(§2)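 MDCK cells, grown confluent in 96-well plates, were infected with influenza A/PR/8 (H1N1), A/HK/7/87 (H3N2) or B/HK/5/72 at 100 CCID50 or 20 PFU and exposed to varying compound concentrations. Cytopathic effect was recorded when it reached completion in untreated virus controls. EC50 is the concentration that halves virus-induced cytopathicity.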

The next series has as its system Influenza B virus. Nature of the series: Antiviral activity against Influenza B virus (B/HK/5/72) infected in MDCK cells assessed as reduction of virus-induced cytopathogenicity. The class given is functional, cell-based. Conditions: B/Hong Kong/05/1972. A digest of the protocol:
as §2

The test system of the next series is Felid alphaherpesvirus 1. In words: Antiviral activity against Feline herpesvirus infected in CRFK cells assessed as reduction of virus-induced cytopathogenicity. The class given is functional, organism-based. In a few lines:
as §1

The test system of a further series is Feline coronavirus. Nature of the series: Antiviral activity against Feline coronavirus infected in CRFK cells assessed as reduction of virus-induced cytopathogenicity. The class given is functional, organism-based. A digest of the protocol:
as §1

Another series deals with Influenza A virus H3N2. Nature of the series: Antiviral activity against Influenza A virus H3N2 infected in MDCK cells assessed as reduction of virus-induced cytopathogenicity. In kind it is functional, organism-based. A digest of the protocol:
as §2

Active and inactive are the calls of the source. The rule behind the calls is not given here.

As a reminder, the EC50 is the concentration needed to bring the measured effect to its halfway point. In general, IC50 refers to the point on the concentration scale where inhibition reaches its midpoint. In general, CC50 refers to the concentration giving 50% cytotoxicity. As to `CCCN1C(=O)c2cccc3cc(NC(=O)[C@@H]4C[C@@H](P(=O)(OCC)OCC)N(C)O4)cc(c23)C1=O` (racemic), the EC50 with Cytomegalovirus [1] is more than 20 µM; in the series with Cytomegalovirus [2], 45 µM; in the series with Human alphaherpesvirus 3 [4], 28 µM; in the series with Human alphaherpesvirus 3 [5] it was 40 µM. For the same compound, the MCC in series [3] was more than 100 µM. Also, the IC50 was found to be 41 µM in the series on L1210, 28 µM in the series on CCRF-CEM and 74 µM in the series with HeLa. In the series on MDCK, this compound displayed a 50% cytotoxic concentration (CC50) of 46.2 µM.

With `CCCCN1C(=O)c2cccc3cc(NC(=O)[C@H]4C[C@@H](P(=O)(OCC)OCC)N(C)O4)cc(c23)C1=O` (racemic), the EC50 is more than 20 µM in the series on Cytomegalovirus [1], more than 20 µM in the series on Cytomegalovirus [2], 20 µM in the series on Human alphaherpesvirus 3 [4] and 38 µM in the series with Human alphaherpesvirus 3 [5]. In addition, the MCC in series [3] is not below 100 µM. The results for the IC50 in the series on L1210 and in the series on CCRF-CEM were 28 µM and 19 µM, respectively.

As for `CCOP(=O)(OCC)[C@@H]1C[C@@H](C(=O)Nc2cc3c4c(cccc4c2)C(=O)N(CCN(CC)CC)C3=O)ON1C` (racemic), the half-maximal effective concentration (EC50) in the series on Cytomegalovirus [1] is 55 µM; with Cytomegalovirus [2], 49 µM; in the series with Human alphaherpesvirus 3 [4] it was more than 20 µM; in the series on Human alphaherpesvirus 3 [5] it was more than 20 µM. Also, in series [3], the MCC was not below 100 µM. For the same compound, the IC50 stood at 11 µM in the series with L1210, 21 µM in the series on CCRF-CEM and 13 µM with HeLa. Also, the CC50 in the series with MDCK is more than 100 µM.

In the case of `CCOP(=O)(OCC)[C@@H]1C[C@@H](C(=O)Nc2cc3c4c(cccc4c2)C(=O)N(CC(C)C)C3=O)ON1C` (relative stereo), the EC50 with Cytomegalovirus [1], with Cytomegalovirus [2], in the series on Human alphaherpesvirus 3 [4] and with Human alphaherpesvirus 3 [5] was more than 100 µM throughout. The MCC in series [3] is more than 100 µM. The IC50 with L1210 came to 72 µM; in the series with CCRF-CEM it was 48 µM; in the series on HeLa, 56 µM. The compound further registered a CC50 in the series on MDCK of more than 100 µM.

Turning to `CCOP(=O)(OCC)[C@@H]1C[C@@H](CN2C(=O)c3cccc4cc(N)cc(c34)C2=O)ON1C` (relative stereo), the outcome (in the series with Human adenovirus 2; in [6]; in [7]; in the series with Human respirovirus 3; with Reovirus sp.; in the series with Sindbis virus) was inactive. The outcome in the series with Influenza A virus, with Influenza B virus, in the series on Felid alphaherpesvirus 1, in the series on Feline coronavirus and in the series with Influenza A virus H3N2 was inactive.

With `CCOP(=O)(OCC)[C@@H]1C[C@@H](CN2C(=O)c3cccc4cc(NC(C)=O)cc(c34)C2=O)ON1C` (relative stereo), the result (with Human adenovirus 2; in [6]; in series [7]; in the series with Human respirovirus 3; in the series on Reovirus sp.; in the series with Sindbis virus) was inactive. The result in the series on Influenza A virus, with Influenza B virus, in the series with Felid alphaherpesvirus 1, with Feline coronavirus and with Influenza A virus H3N2 was inactive.

Take `CCOP(=O)(OCC)[C@@H]1C[C@@H](CN2C(=O)c3cccc4cc([N+](=O)[O-])cc(c34)C2=O)ON1C` (relative stereo): the outcome (in the series with Human adenovirus 2; in series [6]; in [7]; with Human respirovirus 3; in the series on Reovirus sp.; in the series with Sindbis virus) was inactive. Also, the outcome in the series on Influenza A virus, with Influenza B virus, in the series on Felid alphaherpesvirus 1, in the series with Feline coronavirus and in the series on Influenza A virus H3N2 was inactive.

For the compound `CCOP(=O)(OCC)[C@@H]1C[C@@H](CN2C(=O)c3cccc4cccc(c34)C2=O)ON1C` (relative stereo), the outcome (in the series with Human adenovirus 2; in series [6]; in series [7]; in the series on Human respirovirus 3; in the series on Reovirus sp.; with Sindbis virus) was inactive. The result with Influenza A virus, in the series with Influenza B virus, with Felid alphaherpesvirus 1, in the series with Feline coronavirus and in the series on Influenza A virus H3N2 was inactive.

As for `CCOP(=O)(OCC)[C@@H]1C[C@H](CN2C(=O)c3cccc4cc(N)cc(c34)C2=O)ON1C` (relative stereo), the result (in the series on Human adenovirus 2; in series [6]; in series [7]; with Human respirovirus 3; in the series with Reovirus sp.; in the series on Sindbis virus) was inactive. Also, the result in the series on Influenza A virus, in the series on Influenza B virus, with Felid alphaherpesvirus 1, in the series with Feline coronavirus and in the series with Influenza A virus H3N2 was inactive.

For the compound `CCOP(=O)(OCC)[C@@H]1C[C@H](CN2C(=O)c3cccc4cc(NC(C)=O)cc(c34)C2=O)ON1C` (relative stereo), the outcome (with Human adenovirus 2; in [6]; in [7]; with Human respirovirus 3; with Reovirus sp.; in the series on Sindbis virus) was inactive. Moreover, the outcome with Influenza A virus, in the series with Influenza B virus, in the series on Felid alphaherpesvirus 1, in the series with Feline coronavirus and in the series on Influenza A virus H3N2 was inactive.

Consider `CCOP(=O)(OCC)[C@@H]1C[C@H](CN2C(=O)c3cccc4cc([N+](=O)[O-])cc(c34)C2=O)ON1C` (relative stereo), for which the outcome (in the series with Human adenovirus 2; in series [6]; in [7]; in the series on Human respirovirus 3; in the series on Reovirus sp.; in the series with Sindbis virus) was inactive. The outcome in the series on Influenza A virus, in the series with Influenza B virus, in the series with Felid alphaherpesvirus 1, with Feline coronavirus and in the series with Influenza A virus H3N2 was inactive.

For the compound `CCOP(=O)(OCC)[C@@H]1C[C@H](CN2C(=O)c3cccc4cccc(c34)C2=O)ON1C` (relative stereo), the outcome (in the series on Human adenovirus 2; in series [6]; in [7]; in the series on Human respirovirus 3; with Reovirus sp.; with Sindbis virus) was inactive. The outcome in the series on Influenza A virus, with Influenza B virus, in the series on Felid alphaherpesvirus 1, in the series on Feline coronavirus and in the series on Influenza A virus H3N2 was inactive.

As to `Nc1nc2c(ncn2COCCO)c(=O)[nH]1` [ACYCLOVIR], the MCC in [3] is more than 250 µM.

Take `Nc1ccn(C[C@@H](CO)OCP(=O)(O)O)c(=O)n1` [CIDOFOVIR]: the EC50 with Cytomegalovirus [2] came out at 1.02 µM. In addition, in series [3], the MCC is more than 250 µM.

With `O=c1[nH]cc(F)c(=O)[nH]1` [FLUOROURACIL], the IC50 in the series with L1210 stood at 0.33 µM.

As for `Nc1nc2c(ncn2COC(CO)CO)c(=O)[nH]1` [GANCICLOVIR], the EC50 stood at 6.3 µM in the series on Cytomegalovirus [1] and 7.1 µM in the series with Cytomegalovirus [2]. Also, the MCC in series [3] was more than 100 µM.

Consider `COc1cccc(N2CCN(C3=Nc4c(F)cccc4[C@H](CC(=O)O)N3c3cc(C(F)(F)F)ccc3OC)CC2)c1` [LETERMOVIR], for which, in the series on Cytomegalovirus [1], the EC50 came out at 0.0046 µM.
